# Myeloid diff MLP – myeloid differentiation induction; calls only at 10 µM; AID 624256; hit rate 1% among 360,000; ER-HoxA9 myeloid progenitors, lysozyme-GFP differentiation, flow cytometry;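 active means normalized GFP-positive differentiation at or above the plate's own cutoff, the solvent-only control mean plus 3 SD; inconclusive means no clear call, values can overlap the other calls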;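 further: cells exposed to compound for four days before flow analysis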
# Exocytosis inh – blocks lytic granule exocytosis; TALL-104 LAMP-1 surface exposure, flow cytometry; cells stimulated with thapsigargin and PMA; inhibition, % at 10 µM; hit rate 0.66% among 360,000; AID 651702;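 active means inhibition above about 55%, limit read from the data; inconclusive means no clear call, values can overlap the other calls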
# MC4R barr agon – activates human MC4R beta-arrestin recruitment | P32245 | U2OS MC4R beta-arrestin complementation, luminescence; percent of melanotan II response, DMSO zero | activation, % at 8.9 µM | hit rate 0.98% among 360,000 | AID 540308;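 active means activation above a per-plate cutoff, the mean activation of sample wells on that plate plus 3 SD, cut at about 8% in these data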
# Target sequence (P32245 whole entry, looked up): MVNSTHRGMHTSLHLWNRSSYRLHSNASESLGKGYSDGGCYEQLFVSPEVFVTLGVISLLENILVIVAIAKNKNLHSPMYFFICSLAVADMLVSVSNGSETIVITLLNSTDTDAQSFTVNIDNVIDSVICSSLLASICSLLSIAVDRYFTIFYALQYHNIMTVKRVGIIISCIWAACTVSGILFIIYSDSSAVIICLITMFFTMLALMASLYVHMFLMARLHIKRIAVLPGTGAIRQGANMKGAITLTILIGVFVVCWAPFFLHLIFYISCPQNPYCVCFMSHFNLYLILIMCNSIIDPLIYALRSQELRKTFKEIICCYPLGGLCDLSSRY
# MC4R antagonist – antagonists of human melanocortin 4 receptor (MC4R); AID 540295; inhibition, % at 6.5 µM; hit rate 0.48% among 360,000; P32245; MC4R-expressing cells, MTII-stimulated cAMP, LANCE TR-FRET;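 active means inhibition above its plate's cutoff, the mean of tested wells on that plate plus 3 SD, cut at about 29% in these data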;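 further: 0% = Melanotan II alone and 100% = Melanotan II plus saturating MCL0020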
#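 System: U2OS cells stably expressing human melanocortin 4 receptor (MC4R). Reagent: Melanotan II challenge after compound preincubation. Doses: 6.5 µM. Times: 30-min compound, 1-h challenge, 1-h detection, room temperature. Measured by: TR-FRET with Eu-cAMP and labeled anti-cAMP, 671 nm. Replicates: singlicate.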
# EBI2 antag – antagonists of human EBI2 receptor; EBI2 beta-arrestin recruitment, luminescence, 7a,25-OHC stimulated; AID 651636; P32249; inhibition, % at 5 µM; hit rate 0.81% among 360,000; in the data active means inhibition above about 38%;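 further: enzyme fragment complementation signal reports receptor beta-arrestin coupling in cells; 0% = agonist plus DMSO wells and 100% = wells without agonist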
# U2OS cAMP counter – counter-screen for MC4R antagonists: nonselective cAMP signaling inhibitors; shares compounds with MC4R antagonist; parental U2OS, forskolin cAMP, LANCE TR-FRET; inhibition, % at 6.5 µM; hit rate 26% among 1,600;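 active means mean inhibition over triplicates above the low-control well mean plus 3 SD, set per campaign, cut at about 13% in these data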;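 further: signal is single emission at 671 nm which falls as cellular cAMP rises; 0% = forskolin-stimulated wells and 100% = buffer without forskolin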
# MC4R cAMP antag – human MC4R cAMP antagonism confirmation. hit rate 27% among 1,600. MC4R-expressing cells, MTII-stimulated cAMP, TR-FRET. inhibition, % at 6.5 µM. shares compounds with MC4R antagonist; in the data active means inhibition above about 29%;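 further: 0% = agonist stimulated wells alone and 100% = agonist stimulated wells plus saturating reference antagonist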
# * = called active by the depositor; i = inactive; ? = inconclusive; . = no result shown; + = active, no number. Sampled rows, rich in hits. Any-hit rate of the full collection: about 3.7%.
SMILES,Myeloid diff MLP,Exocytosis inh,MC4R barr agon,MC4R antagonist,EBI2 antag,U2OS cAMP counter,MC4R cAMP antag
Cc1c(C(=O)NCc2ccc(F)cc2)oc2ccc(S(=O)(=O)N3CCOCC3)cc12,i,-9,2,32*,16,-1,-1
Cc1ccn2c(NC3CCCCC3)c(-c3cccc(SC4CCCCC4)c3)nc2c1,i,7,-1,8,15,.,.
O=C(COc1ccccc1)OCC(=O)c1ccc(S(=O)(=O)N2CCCCC2)cc1,i,-1,-2,4,14,.,.
COc1ccc(C=Nc2cccc3c(=O)[nH][nH]c(=O)c23)c2ccccc12,i,-2,3,5,2,.,.
COC(=O)COc1ccc(S(=O)(=O)Nc2ccccc2C(=O)OC)cc1,i,-2,-1,35*,3,21*,35*
Cn1c(=O)[nH]c(=O)c2c1nc(Br)n2CC(O)COc1ccc(Cl)cc1 (centres undefined),i,-2,2,31*,-3,-4,-2
COc1ccccc1CNC(=O)C1CCN(S(=O)(=O)N2CCCCC2)CC1,i,-7,0,3,-11,.,.
CN(c1ccc(OCC(=O)OCC(=O)Nc2ccc(Br)cc2)cc1)S(=O)(=O)c1cccs1,i,-2,-1,29*,-5,10,31*
COC(=O)c1cc2ccc(OC)cc2c2cc(OC)c(OC)cc12,i,9,2,34*,-2,4,12
CCCC1Oc2ccccc2C(=O)N(CC(=O)c2ccc3c(c2)OCCO3)C1=O (centres undefined),i,0,-2,-1,11,.,.
O=C(N[C@H]1C/C=C\C[C@H](CC(=O)N(CCO)Cc2ccccc2)C(=O)NC[C@H](c2ccccc2)OC1=O)OCC1c2ccccc2-c2ccccc21,i,-1,0,32*,0,4,-6
O=C1NC[C@@H](Cc2ccc(O)cc2)N(CCCCC2CCCCC2)C1=O,i,3,.,.,3,.,.
COc1cc(C(=O)NCCC(=O)NCCc2ccc(Cl)cc2)cc(OC)c1OC,i,-6,-2,6,-4,.,.
CCc1ccccc1OCC(=O)Nc1ccc(N2CCCC2)cc1C,+,4,4,-1,-8,.,.
COc1ccc(/C=N/Nc2cc(C)nc(NS(=O)(=O)c3ccc(C)cc3)n2)cc1,i,5,-2,32*,-12,2,21
O=C1OC(c2ccccc2)=NC12CC2c1ccc(Cl)cc1 (centres undefined),i,24,-1,29*,-6,0,4
O=C(CCl)Nc1cccc(Oc2cnccn2)c1,i,-12,1,-8,5,.,.
O=C1NC[C@H](Cc2ccccc2)N(CC2CCN(CCc3ccc(-c4ccccc4)cc3)CC2)C1=O,i,0,-2,8,-5,.,.
COC(=O)CSc1ccc(C#N)c(SCC(=O)OC)c1,i,3,-1,35*,-5,17*,21
CCOC(=O)N1CCC(N2CCCC(CO)(Cc3cccc(Cl)c3)C2)CC1 (centres undefined),i,4,4,34*,5,-3,-15
CC(C)Cn1c(N)c(C(=O)COC(=O)c2ccc([N+](=O)[O-])o2)c(=O)n(C)c1=O,i,-6,-2,35*,0,10,19
CC(c1ccccc1C(O)(c1ccccc1)c1ccccc1)N(C)C (centres undefined),i,3,4,29*,0,-9,3
Cc1cccc(NC(=O)CCN2C(=O)c3cccc([N+](=O)[O-])c3C2=O)c1,i,3,-2,31*,-22,16*,29*
COCCn1c(=O)[nH]c(=O)c2c1nc(-c1cc(Br)c3c(c1)OCO3)n2Cc1ccccc1,i,-2,-2,3,8,.,.
Cc1ccc(C)c(NC(=O)c2sc(Cl)nc2-c2ccccc2)c1,i,-6,3,37*,0,15*,32*
SMILES,Myeloid diff MLP,Exocytosis inh,MC4R barr agon,MC4R antagonist,EBI2 antag,U2OS cAMP counter,MC4R cAMP antag
CC(C)c1nn2c(=O)cc(O)nc2s1,i,8,-1,-1,0,.,.
COC(=O)c1sccc1-n1cc2c(c1-c1ccccc1)c(=O)n(C)c(=O)n2C,i,0,.,.,0,.,.
NC(c1csc(Nc2ccc(C(=O)NCCCO)cn2)n1)c1ccccc1Cl (centres undefined),i,14,-1,-2,-5,.,.
CC(OC(=O)Cn1cc(C(F)(F)F)ccc1=O)C(=O)N(C)c1ccccc1 (centres undefined),i,-3,1,12,-2,.,.
CC1=C(C(=O)N2CCCCCC2)CC(CC(=O)NC2CCCC2)C(=O)N1Cc1ccc(F)cc1 (centres undefined),i,2,.,.,-6,.,.
COc1ccccc1-n1cc([C@@H]2C[C@H]3CN(c4ccccc4)C(=O)[C@]34CCCN24)cn1,.,1,-2,35*,2,0,-8
Cc1ccccc1CNC(=O)CN1C(=O)c2ccccc2S1(=O)=O,i,-12,1,29*,-2,2,1
COCCNC(=O)C(c1ccccc1F)N(C(=O)C(=O)NC1CCCC1)C1CCCCC1 (centres undefined),i,-1,-1,29*,-6,-1,-5
Cc1ccc(NC(=O)COc2ccccc2[N+](=O)[O-])nc1,i,6,-2,-2,1,.,.
CCOc1cc(C(=O)NCC(C)(C)CNC(=O)c2cc(OCC)c(OCC)c(OCC)c2)cc(OCC)c1OCC,i,10,1,30*,12,-5,1
Cc1ccc(NC(=O)c2sc3nc(C)nc(N4CCN(c5ccccn5)CC4)c3c2C)c(C)c1,i,-3,-1,-6,16,.,.
O=C(O)CCn1c(=O)n(CCC(=O)O)c(=O)n(CCC(=O)O)c1=O,i,-4,-3,29*,2,-3,-12
CC(C)c1ccc(NC(=O)C2CCN(S(=O)(=O)c3ccc4c(c3)C(C)(C)C(=O)N4C)CC2)cc1,i,-5,0,5,10,.,.

# Source: PubChem
